Measured values reported in ChEMBL document CHEMBL3407438, “Discovery of potent, orally bioavailable, small-molecule inhibitors of WNT signaling from a cell-based pathway screen” (J Med Chem, 2015).
In brackets after ≈: the same amount, converted by molar mass.

Assays:
cells = type: cell-based; conditions: Homo sapiens, 7dF3
Liver microsome = assay: Intrinsic clearance in rat liver microsome at 1 uM preincubated for 5 mins by LC-MS analysis; type: ADME; conditions: microsomes
[1] = Drug metabolism in human liver microsome at 10 uM after 30 mins by LC-MS analysis; type: ADME; conditions: liver microsomes, read-out: Drug metabolism
[2] = Drug metabolism in mouse liver microsome at 10 uM after 30 mins by LC-MS analysis; type: ADME; conditions: liver microsomes, read-out: Drug metabolism
[3] = Aqueous solubility of the compound; type: physicochemical; conditions: buffer
[4] = Inhibition of WNT signaling in human T-Rex HEK293 Tet-O cells harboring degradation resistant form of beta-catenin after 4 days by luciferase reporter assay; type: cell-based; conditions: HEK293, 96 h
Method in brief: (§1)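 HEK293 T-Rex Tet-O cells stably carrying TCF-firefly luciferase-IRES-GFP reporter plus Tet-inducible cDNA (ΔN-LRP6, Dvl2, Axin-GID, ΔN-β-catenin or VP16-TCF4) introduced by FLP-FRT recombination; seeded from frozen at 40 000/well; day 3 compound added, eight concentrations 30 μM to 14 nM (final), with doxycycline hyclate; day 4 cells lysed, firefly luciferase luminescence read.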

[5] = Inhibition of WNT signaling in human T-Rex HEK293 Tet-O cells harboring Dvl2 after 4 days by luciferase reporter assay; type: cell-based; conditions: HEK293, 96 h
Method in brief: as §1

[6] = Inhibition of WNT signaling in human T-Rex HEK293 Tet-O cells harboring constitutively active VP16-TCF in absence of beta-catenin after 4 days by luciferase reporter assay; type: cell-based; conditions: HEK293, 96 h
Method in brief: as §1

[7] = Inhibition of WNT signaling in human T-Rex HEK293 Tet-O cells harboring constitutively active deltaN-LRP6 after 4 days by luciferase reporter assay; type: cell-based; conditions: HEK293, 96 h
Method in brief: as §1

[8] = Inhibition of WNT signaling in human T-Rex HEK293 Tet-O cells harboring dominant negative form of Axin GSK3beta-interacting domain after 4 days by luciferase reporter assay; type: cell-based; conditions: HEK293, 96 h
Method in brief: as §1

[9] = Apparent permeability in human Caco2 cells after 2 hrs by LC-MS/MS analysis; type: ADME, cell-based, Caco-2; conditions: Caco-2

| IC50 (cells) [nM] | metabolised at 0.5 h, 10 µM [1] [%] | metabolised at 0.5 h, 10 µM [2] [%] | SMILES | also measured |
| --- | --- | --- | --- | --- |
| 27900 |  |  | NC(=O)C1CCN(c2c(Cl)cccc2Cl)CC1 |  |
| 1000 |  |  | O=C1NCCC12CCN(c1c(-c3ccc(N4CCOCC4)cc3)cncc1C1CC1)CC2 |  |
|  |  |  | Cn1ccc(-c2ccc(-c3cncc(Cl)c3N3CCC4(CCNC4=O)CC3)cc2)n1 | CLint (Liver microsome): 97 µL/min/mg |
| 1670 | 0 | 29 | CS(=O)(=O)c1ccc(-c2cncc(Cl)c2N2CCC(C(N)=O)CC2)cc1 |  |
| 26000 | 22 | 99 | CN(C)C(=O)C1CCN(c2c(Cl)cncc2Cl)CC1 |  |
| 88 | 6 | 56 | NC(=O)C1CCN(c2c(Cl)cncc2-c2ccccc2)CC1 |  |
| 123 |  |  | CN(C)c1ccc(-c2cncc(Cl)c2N2CCC(C(N)=O)CC2)cc1 |  |
| 23000 | 8 |  | NC(=O)C1CCN(c2ccncc2Cl)CC1 |  |
| 746 |  |  | O=C1CC2(CCN(c3c(Cl)cncc3-c3ccc(N4CCOCC4)cc3)CC2)CN1 |  |
| 113 | 5 | 26 | Cc1cncc(-c2ccc(N3CCOCC3)cc2)c1N1CCC2(CCNC2=O)CC1 |  |
| 42 | 19 | 21 | NC(=O)C1CCN(c2c(Cl)cncc2-c2ccc(N3CCOCC3)cc2)CC1 |  |
| 40 | 27 | 97 | NC(=O)C1CCN(c2c(Cl)cncc2-c2cccs2)CC1 |  |
| 70 |  | 78 | N#CC1CCN(c2c(Cl)cncc2-c2ccc(N3CCOCC3)cc2)CC1 |  |
|  |  |  | O=C1NCCC12CCN(c1c(Cl)cncc1-c1ccc(-c3cnoc3)cc1)CC2 | CLint (Liver microsome): 136 µL/min/mg |
| 715 |  |  | CN1CCC2(CCN(c3c(Cl)cncc3-c3ccc(N4CCOCC4)cc3)CC2)C1=O |  |
| 6 | 24 | 25 | O=C1CC2(CCN(c3c(Cl)cncc3-c3ccc(N4CCOCC4)cc3)CC2)C(=O)N1 | solubility [3]: 3 µg/mL (≈ 6.8 µM) |
| 87 | 21 | 20 | CC1(C(N)=O)CCN(c2c(Cl)cncc2-c2ccc(N3CCOCC3)cc2)CC1 |  |
| 5700 |  |  | O=C1NCCC12CCCN(c1c(Cl)cncc1-c1ccc(N3CCOCC3)cc1)C2 (racemic) |  |
| > 30000 |  |  | O=C1NCCC12CCN(c1c(-c3ccccc3)cncc1-c1ccc(N3CCOCC3)cc1)CC2 |  |
| > 30000 |  |  | NC(=O)C1CCN(c2ccncc2)CC1 |  |
|  |  |  | Cn1ncc2cc(-c3cncc(Cl)c3N3CCC4(CCNC4=O)CC3)ccc21 | CLint (Liver microsome): 66 µL/min/mg |
| 10000 |  |  | NCC1CCN(c2c(Cl)cncc2Cl)CC1 |  |
| 78 | 38 | 17 | CC(C)c1cncc(-c2ccc(N3CCOCC3)cc2)c1N1CCC2(CCNC2=O)CC1 |  |
|  |  |  | O=C1NCCC12CCN(c1c(Cl)cncc1-c1ccc(-c3ccncc3)cc1)CC2 | CLint (Liver microsome): 99 µL/min/mg |

| IC50 (cells) [nM] | metabolised at 0.5 h, 10 µM [1] [%] | metabolised at 0.5 h, 10 µM [2] [%] | SMILES | also measured |
| --- | --- | --- | --- | --- |
|  |  |  | O=C1NCCC12CCN(c1c(Cl)cncc1-c1ccc(C3CCOCC3)cc1)CC2 | CLint (Liver microsome): 111 µL/min/mg |
| 1700 | 6 | 88 | NC(=O)C1CCN(c2c(Cl)cncc2-c2cn[nH]c2)CC1 |  |
| > 30000 |  |  | O=C(Nc1ccccc1)C1CCN(c2c(Cl)cncc2Cl)CC1 |  |
| 1100 | 6 | 37 | NC(=O)C1CCN(c2c(Cl)cncc2-c2cccnc2)CC1 |  |
| 87 |  | 52 | NC(=O)C1CCN(c2c(Cl)cncc2-c2ccc(F)cc2)CC1 |  |
|  |  |  | Cn1cc(-c2ccc(-c3cncc(Cl)c3N3CCC4(CCNC4=O)C3)cc2)cn1 (racemic) | CLint (Liver microsome): 213 µL/min/mg |
| > 30000 |  |  | COCCNC(=O)C1CCN(c2c(Cl)cncc2Cl)CC1 |  |
| 778 | 4 | 27 | Cn1cc(-c2cncc(Cl)c2N2CCC(C(N)=O)CC2)cn1 |  |
|  |  |  | Cn1cc(-c2ccc(-c3cncc(Cl)c3N3CCC4(CCNC4=O)C3)cc2)cn1 (single isomer, unassigned; enantiomer 2) | CLint (Liver microsome): 124 µL/min/mg |
|  |  |  | CN1CCN(c2ccc(-c3cncc(Cl)c3N3CCC4(CCNC4=O)CC3)cc2)CC1 | CLint (Liver microsome): 10 µL/min/mg |
| 37 | 30 | 84 | COc1ccc(-c2cncc(Cl)c2N2CCC(C(N)=O)CC2)cc1 | IC50 [4]: 70 nM; IC50 [5]: 20 nM; IC50 [6]: 230 nM; IC50 [7]: 20 nM; IC50 [8]: 24 nM |
| 12 |  | 39 | C=C(C)c1cncc(-c2ccc(N3CCOCC3)cc2)c1N1CCC2(CCNC2=O)CC1 |  |
|  |  |  | Cn1cc(-c2ccc(-c3cncc(Cl)c3N3CCC4(CCNC4=O)C3)cc2)cn1 (stereo in doubt; 79) | CLint (Liver microsome): 298 µL/min/mg |
| 1200 |  |  | Cn1cc(-c2cncc(-c3ccc(N4CCOCC4)cc3)c2N2CCC3(CCNC3=O)CC2)cn1 |  |
| 309 | 39 | 38 | NC(=O)C1CCN(c2c(Cl)cncc2-c2cccc(N3CCOCC3)c2)CC1 |  |
| 12500 | 13 | 57 | CNC(=O)C1CCN(c2c(Cl)cncc2Cl)CC1 |  |
|  |  |  | O=C1NCCC12CCN(c1c(Cl)cncc1-c1ccc3cnccc3c1)CC2 | Papp at 2 h [9]: 24 ×10⁻⁶ cm/s |
| 728 | 5 | 40 | NC(=O)C1CCN(c2c(Cl)cncc2-c2ccncc2)CC1 |  |
| > 30000 |  |  | Clc1cncc(Cl)c1N1CCCCC1 |  |
| 360 | 13 | 35 | NC(=O)C1CCN(c2c(Br)cncc2Br)CC1 |  |
| 44600 |  |  | O=C(C1CCN(c2c(Cl)cncc2Cl)CC1)N1CCOCC1 |  |
|  |  |  | O=C1NCCC12CCN(c1c(Cl)cncc1-c1ccc(N3CCCCC3)cc1)CC2 | CLint (Liver microsome): 225 µL/min/mg |
| 3260 | 4 | 23 | NC(=O)C1CCN(c2ccncc2-c2ccccc2)CC1 |  |
| 55 |  | 42 | O=C1NCCC12CCN(c1c(Cl)cncc1-c1ccc(N3CCOCC3)cc1)C2 (racemic) |  |
